Laboratory results reported in PMC8519014 (Journal of pharmaceutical and biomedical analysis, 2017).
Structures can show the parent of a compound that is named as a salt.

Experiment: Mice pharmacokinetic study after oral administration of a mixture of 11 TKIs
Format: in vivo, FVB wild-type mice
Conditions: for concentration at 15 min / concentration at 30 min / concentration at 45 min / concentration at 60 min / concentration at 120 min / concentration at 240 min / AUC(0-t) / Cmax / Tmax: 1 mg/kg; for Tmax: oral gavage 1 mg/kg each as a mixture of 11 TKIs, FVB wild-type mice, blood, n = 4
Outline: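 Male FVB mice (25–30 g, 10–12 weeks) fasted overnight with water, then oral gavage of an 11-TKI cassette in oral suspension vehicle (0.06 mg/ml each), 1 mg/kg. Tail-tip blood (~15 μl, heparinized) taken at 15–1440 min (nine points). Quantified by UHPLC BEH C18–ESI triple-quadrupole MS/MS against blank-blood calibrants (acetonitrile/testosterone IS precipitation). Non-compartmental parameters, n = 4.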

[1] = male, FVB wild-type, mouse, whole blood, po
[2] = male, FVB wild-type, mouse, whole blood, po, Tmax

SMILES | concentration at 15 min [1] [ng/mL] | concentration at 30 min [1] [ng/mL] | concentration at 45 min [1] [ng/mL] | concentration at 60 min [1] [ng/mL] | concentration at 120 min [1] [ng/mL] | concentration at 240 min [1] [ng/mL] | Detection in blood after oral dosing (oral 1 mg/kg as mixture of 11 TKIs, mice) | AUC(0-t) [1] [ng·h/mL] | Cmax [1] [ng/mL] | Tmax [2] [h] | Tmax [h] | Systemic exposure (AUC) relative to sorafenib (pazopanib AUC versus sorafenib AUC, oral 1 mg/kg as mixture of 11 TKIs, mice) [times]
CN(C)C/C=C/C(=O)Nc1cc2c(Nc3ccc(F)c(Cl)c3)ncnc2cc1O[C@H]1CCOC1 [Afatinib, afatinib] |  |  |  |  |  |  | not detected |  |  |  |  | 
CNC(=O)c1ccccc1Sc1ccc2c(/C=C/c3ccccn3)n[nH]c2c1 [Axitinib, axitinib] | 51.7 ± 40 | 42.7 ± 19.3 | 46.1 ± 39.6 | 34.2 ± 37.3 | 11.1 ± 16.4 | 4.8 ± 26.8 |  |  |  |  |  | 
C#Cc1cccc(Nc2ncnc3cc(OCCOC)c(OCCOC)cc23)c1 [Erlotinib, erlotinib hydrochloride] | 147 ± 62.2 | 124 ± 45 | 120 ± 97.6 | 87.6 ± 87.6 | 23 ± 37.7 | 14.4 ± 24.9 |  |  | 147 ± 62.2 | 0.25 |  | 
Cc1ccc(NC(=O)c2ccc(CN3CCN(C)CC3)cc2)cc1Nc1nccc(-c2cccnc2)n1 [Imatinib] | 53.1 ± 20.1 | 55.7 ± 28.6 | 68.8 ± 63.8 | 48.1 ± 56.9 | 19.9 ± 19 | 11.1 ± 19.2 |  |  |  |  |  | 
COc1cc2ncnc(Nc3ccc(F)c(Cl)c3)c2cc1OCCCN1CCOCC1 [Gefitinib, gefitinib] | 24.7 ± 22 | 32.4 ± 28.1 | 36.7 ± 41.5 | 33.2 ± 42.7 | 21.8 ± 25.5 | 32.7 ± 26.3 |  |  |  |  |  | 
Cc1nc(Nc2ncc(C(=O)Nc3c(C)cccc3Cl)s2)cc(N2CCN(CCO)CC2)n1 [Dasatinib, dasatinib] | 9.1 ± 18.2 | 21.5 ± 19.2 | 34.3 ± 41.6 | 24.8 ± 49.7 | 18.4 ± 23.1 | 10.1 ± 20.2 |  |  |  |  |  | 

Now from value to compound:

concentration at 15 min [1] [ng/mL] | concentration at 30 min [1] [ng/mL] | concentration at 45 min [1] [ng/mL] | concentration at 60 min [1] [ng/mL] | concentration at 120 min [1] [ng/mL] | concentration at 240 min [1] [ng/mL] | Detection in blood after oral dosing (oral 1 mg/kg as mixture of 11 TKIs, mice) | AUC(0-t) [1] [ng·h/mL] | Cmax [1] [ng/mL] | Tmax [2] [h] | Tmax [h] | Systemic exposure (AUC) relative to sorafenib (pazopanib AUC versus sorafenib AUC, oral 1 mg/kg as mixture of 11 TKIs, mice) [times] | SMILES
62.1 ± 32.8 | 59.1 ± 31.4 | 69 ± 37.2 | 68.8 ± 26.8 | 67.3 ± 64.3 | 34.6 ± 33.1 |  |  |  |  |  |  | Cc1cn(-c2cc(NC(=O)c3ccc(C)c(Nc4nccc(-c5cccnc5)n4)c3)cc(C(F)(F)F)c2)cn1 [Nilotinib, nilotinib]
9.4 ± 12.1 | 18.4 ± 10.6 | 22.8 ± 18.9 | 12.7 ± 20 | 14.7 ± 15.8 |  |  |  |  |  |  |  | CCN(CC)CCNC(=O)c1c(C)[nH]c(/C=C2\C(=O)Nc3ccc(F)cc32)c1C [Sunitinib, sunitinib malate]
 |  |  |  |  |  |  | 4150 | 717 ± 206 | ~1.62 | 1.62 ± 1.11 | 7.5 | Cc1ccc(Nc2nccc(N(C)c3ccc4c(C)n(C)nc4c3)n2)cc1S(N)(=O)=O [Pazopanib, pazopanib hydrochloride]
 |  |  |  |  |  |  | 558 | 154 ± 30.4 | 1 |  |  | CNC(=O)c1cc(Oc2ccc(NC(=O)Nc3ccc(Cl)c(C(F)(F)F)c3)cc2)ccn1 [Sorafenib, sorafenib tosylate]
8.8 ± 12.7 | 16.3 ± 28.2 | 21.4 ± 25.6 | 21.2 ± 25.7 | 20.1 ± 28.2 | 18.1 ± 25.4 |  |  |  |  |  |  | CS(=O)(=O)CCNCc1ccc(-c2ccc3ncnc(Nc4ccc(OCc5cccc(F)c5)c(Cl)c4)c3c2)o1 [Lapatinib, lapatinib]
